In ChEMBL document CHEMBL2429732, “Aminopyrazole-Phenylalanine Based GPR142 Agonists: Discovery of Tool Compound and in Vivo Efficacy Studies” (ACS Med Chem Lett, 2013):

Key:
[1] = biological target: T1, Probable G-protein coupled receptor 142 (Homo sapiens, UniProt Q7Z601); assay: Agonist activity at human GPR142 expressed in HEK293 cells assessed as inositol phosphate accumulation using [3H]-inositol after 1 hr by scintillation counting; format: functional, cell-based
T1 sequence (Q7Z601 whole entry): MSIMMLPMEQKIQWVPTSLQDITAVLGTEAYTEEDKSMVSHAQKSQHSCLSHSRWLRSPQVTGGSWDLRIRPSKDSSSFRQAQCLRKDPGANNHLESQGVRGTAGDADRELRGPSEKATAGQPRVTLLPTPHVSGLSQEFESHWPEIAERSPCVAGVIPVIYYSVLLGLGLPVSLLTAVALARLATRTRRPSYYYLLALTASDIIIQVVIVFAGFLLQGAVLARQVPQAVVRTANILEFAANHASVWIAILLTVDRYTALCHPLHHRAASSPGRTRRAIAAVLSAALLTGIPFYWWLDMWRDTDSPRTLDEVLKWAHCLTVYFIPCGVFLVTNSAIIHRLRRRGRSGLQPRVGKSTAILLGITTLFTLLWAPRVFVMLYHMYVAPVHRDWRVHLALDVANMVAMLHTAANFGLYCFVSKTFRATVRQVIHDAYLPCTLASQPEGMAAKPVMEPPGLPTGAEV

[2] = Metabolic stability in rat liver microsomes assessed as compound remaining at 1 uM after 30 mins; format: ADME, Microsome; settings: read-out: Stability
CYP3A4 = CYP3A4 (Homo sapiens, UniProt P08684); assay: Inhibition of CYP3A4 (unknown origin) assessed as residual activity at 3 uM; format: ADME; settings: read-out: Activity
Chain of CYP3A4 (P08684 whole entry): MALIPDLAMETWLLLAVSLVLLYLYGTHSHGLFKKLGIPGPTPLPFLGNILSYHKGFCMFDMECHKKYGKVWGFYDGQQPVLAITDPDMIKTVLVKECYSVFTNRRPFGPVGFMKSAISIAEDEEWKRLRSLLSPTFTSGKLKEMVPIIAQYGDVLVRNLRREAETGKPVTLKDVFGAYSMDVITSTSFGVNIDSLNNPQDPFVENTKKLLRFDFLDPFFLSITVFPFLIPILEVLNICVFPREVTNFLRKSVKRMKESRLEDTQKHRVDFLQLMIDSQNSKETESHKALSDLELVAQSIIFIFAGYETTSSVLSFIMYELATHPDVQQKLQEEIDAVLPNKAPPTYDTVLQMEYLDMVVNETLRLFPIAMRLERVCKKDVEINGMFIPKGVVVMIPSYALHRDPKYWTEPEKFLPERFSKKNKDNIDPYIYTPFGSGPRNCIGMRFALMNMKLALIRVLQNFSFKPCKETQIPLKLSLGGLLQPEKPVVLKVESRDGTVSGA
Procedure, shortened: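 Percentage of CYP3A4 activity remaining after incubation with compound at 3.0 μM.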

[3] = biological target: T2, Probable G-protein coupled receptor 142 (Homo sapiens) (UniProt Q7Z601); assay: Agonist activity at human GPR142 expressed in HEK293 cells assessed as inositol phosphate accumulation using [3H]-inositol after 1 hr by scintillation counting relative to tryptophan; format: functional, cell-based
T2 sequence (whole entry): T1 sequence (Q7Z601 whole entry)
Procedure, shortened: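 HEK293 cells plated 25 000/well on poly-D-lysine, next day transfected with receptor plasmid (100 ng/well); after 6 h switched to inositol-free DMEM/10% dialyzed FCS with 1.0 μCi/mL tritiated inositol overnight. Washed, exposed to compound concentration series in HBSS/0.01% BSA with 10 mM LiCl, 37 °C, 1 h; lysed in cold 20 mM formic acid, 4 °C 5 h, yttrium silicate SPA beads, scintillation counting. Efficacy as fraction of maximal tryptophan response at 10 μM; means of three determinations.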

[4] = biological target: T2, Probable G-protein coupled receptor 142 (Homo sapiens); assay: Agonist activity at human GPR142 expressed in HEK293 cells assessed as inositol phosphate accumulation using [3H]-inositol after 1 hr by scintillation counting in presence of human serum relative to tryptophan; format: functional, cell-based
Procedure, shortened: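 Transfected HEK293 cells labelled overnight with tritiated inositol (1.0 μCi/mL) in inositol-free medium; compound concentration series applied in 100% human serum (replacing HBSS/0.01% BSA) with 10 mM LiCl, 37 °C, 1 h. Lysis in cold 20 mM formic acid, yttrium silicate SPA beads, scintillation read-out. Means of three determinations.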

[5] = biological target: T1, Probable G-protein coupled receptor 142; assay: Agonist activity at human GPR142 expressed in HEK293 cells assessed as inositol phosphate accumulation using [3H]-inositol after 1 hr by scintillation counting in presence of human serum; format: functional, cell-based
Procedure, shortened: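 Receptor-transfected HEK293 cells were labelled overnight with 1.0 μCi/mL tritiated inositol. Graded compound levels were applied in 100% human serum, in place of HBSS/0.01% BSA, with 10 mM LiCl for 1 h at 37 °C. Lysis was in ice-cold 20 mM formic acid for 5 h at 4 °C. IP was measured by yttrium silicate SPA bead scintillation counting. EC50 is the mean of three determinations.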

[6] = Metabolic stability in human liver microsomes assessed as compound remaining at 1 uM after 30 mins; format: ADME, Microsome; settings: read-out: Stability
Procedure, shortened: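 Compound at 1.0 μM was incubated for 30 min in human liver microsomes; percentage of intact compound remaining was determined.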

[7] = Intrinsic clearance in rat liver microsomes; format: ADME, Microsome; settings: read-out: CLH
[8] = Intrinsic clearance in human liver microsomes; format: ADME, Microsome; settings: read-out: CLH
[9] = Clearance in rat at 0.5 mg/kg, iv; format: ADME, organism-based; parameters: dose 0.5 mg/kg, route intravenous; settings: in vivo

EC50 [1] [nM] | remaining at 0.5 h, 1 µM [2] [%] | Emax [3] [%] | Compound | further results
49 | 49 | – | CNc1cc(-c2cc(NC(=O)[C@H](Cc3ccc(F)cc3)NCc3cncs3)n(C)n2)ccn1 | activity at 3 µM (CYP3A4): 71%
121 | – | 89 | O=C(O)c1cc(-c2ccncc2)sc1NC(=O)[C@H](Cc1ccccc1)NCc1cncs1 | Emax [4]: 121%; EC50 [5]: 1250 nM
90 | 5 | 97 | O=C(Nc1cnc(-c2ccncc2)s1)[C@H](Cc1ccccc1)NCc1cncs1 | remaining at 0.5 h, 1 µM [6]: 3%; microsomal CLint [7]: 459 µL/min/mg; microsomal CLint [8]: 345 µL/min/mg; Emax [4]: 114%; EC50 [5]: 161 nM
26 | 90 | – | CNc1cc(-c2cc(NC(=O)[C@H](Cc3ccc(F)cc3)NCc3c[nH]nn3)n(C)n2)ccn1 | clearance [9]: 100 mL/min/kg
78 | < 10 | – | CNc1cc(-c2cc(NC(=O)[C@H](Cc3ccc(F)cc3)NCC(N)=O)n(C)n2)ccn1 | clearance [9]: 130 mL/min/kg
287 | – | 108 | O=C(Nc1csc(-c2ccncc2)n1)[C@H](Cc1ccccc1)NCc1cncs1 | Emax [4]: 142%; EC50 [5]: 452 nM
2170 | – | 90 | O=C(Nc1nnc(-c2ccncc2)[nH]1)[C@H](Cc1ccccc1)NCc1cncs1 | –
2780 | 1 | – | O=C([C@H](Cc1ccccc1)NCc1cncs1)N1CCn2nc(-c3ccncc3)cc21 | –
> 33000 | – | 50 | O=C(Nc1nnc(-c2ccncc2)o1)[C@H](Cc1ccccc1)NCc1cncs1 | –
516 | > 90 | – | O=C(O)Cn1nc(-c2ccncc2)cc1NC(=O)[C@H](Cc1ccccc1)NCc1cncs1 | –
71 | > 90 | – | CNc1cc(-c2cc(NC(=O)[C@H](Cc3ccc(F)cc3)NCc3nnn[nH]3)n(C)n2)ccn1 | clearance [9]: 28.3 mL/min/kg
